{"source": "paper PMC6175223", "about": "(Journal of Clinical Pharmacology, 2018)", "key": {"[1]": {"conditions": "cited from earlier work"}, "Study A": {"assay": "Study A", "assay_type": "in vivo, human", "conditions": "for Cmax / Vd/F / half-life / Tmax: male, human, plasma, oral, 4 mg; for Cmax / Vd/F / half-life / CL/F: geometric mean (geometric CV%); for Vd/F: Vz/F; for Tmax: median (minimum, maximum)"}, "[2]": {"assay": "Study A safety assessment", "assay_type": "in vivo, human", "procedure,_shortened": "(§1)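 Safety was monitored by adverse-event reporting, physical examination, vital signs, 12-lead ECG and clinical laboratory tests. Concomitant medications and AEs were recorded from signing of the consent form until a follow-up safety telephone call. SAEs made known within 28 days after the last investigational dose were also recorded, as were later SAEs suspected to be related.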"}, "[3]": {"assay": "Study B safety assessment", "assay_type": "in vivo, human", "procedure,_shortened": "as §1"}, "CYP2C19": {"tested_on": "CYP2C19", "conditions": "in vitro; earlier data, no reference given; cited from earlier work"}, "Study B": {"assay": "Study B", "assay_type": "in vivo, human", "conditions": "for AUC(0-inf) / Cmax / Vd/F / half-life / Tmax: male, human, plasma; for Cmax / Vd/F / half-life / CL/F: geometric mean (geometric CV%); for Vd/F: Vz/F; for Tmax: median (minimum, maximum)"}, "CYP1A2": {"tested_on": "CYP1A2", "conditions": "in vitro; earlier data, no reference given; cited from earlier work"}, "CYP3A4": {"tested_on": "CYP3A4", "conditions": "in vitro; earlier data, no reference given; cited from earlier work"}, "[4]": {"conditions": "cited from earlier work", "remark": "listed apart in the source"}, "[5]": {"assay": "Study A: caffeine clearance in smokers and nonsmokers", "assay_type": "in vivo, human", "conditions": "for Caffeine plasma clearance CL/F: 200 mg oral caffeine, geometric mean", "procedure,_shortened": "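A 200 mg oral caffeine capsule was given on day 6 after an overnight fast of ≥10 h, with a methylxanthine-free diet for ≥1 week before and during the study. Plasma caffeine and paraxanthine were sampled predose and at 0.5–12 h. LC-MS/MS, LLOQ 20 ng/mL. Noncompartmental CL/F. ANOVA on ln-transformed data with cohort as fixed effect; smoker/nonsmoker geometric means.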"}, "[6]": {"conditions": "healthy adult men; cited from earlier work"}, "CYP2D6": {"tested_on": "CYP2D6", "conditions": "in vitro; earlier data, no reference given; cited from earlier work"}, "[7]": {"conditions": "smokers compared with nonsmokers"}, "[8]": {"conditions": "oral, 4 mg, pomalidomide 4 mg administered alone"}, "[9]": {"conditions": "oral, 4 mg, pomalidomide 4 mg administered with fluvoxamine"}, "[10]": {"conditions": "with fluvoxamine compared with alone"}, "[11]": {"conditions": "multiple dose, 0.5- to 2-mg dose range"}}, "note": "Read-outs that look alike come from different tables or passages of the source."}
{"smiles": "Nc1cccc2c1C(=O)N(C1CCC(=O)NC1=O)C2=O", "note": "(stereo not shown) [pomalidomide]", "values": [{"measurement": "Change in pomalidomide exposure (in words)", "setting": "[1]; coadministration of ketoconazole", "result": "mild increase in pomalidomide exposure that was not considered clinically relevant"}, {"measurement": "Change in mean pomalidomide exposure (in words)", "setting": "[1]; concomitant fluvoxamine and ketoconazole, healthy men", "result": "approximately doubled"}, {"measurement": "t1/2", "setting": "[1]; prior drug interaction study", "result": 6.1, "unit": "h"}, {"measurement": "Increase of total drug exposure", "setting": "[1]; single 4-mg dose with CYP3A inhibitor ketoconazole versus alone", "result": 18.8, "unit": "%"}, {"measurement": "Increase of total drug exposure", "setting": "[1]; single 4-mg dose with ketoconazole + fluvoxamine versus alone", "result": 145.7, "unit": "%"}, {"measurement": "Cmax", "setting": "Study A; nonsmokers", "result": 56.3, "unit": "ng/mL"}, {"measurement": "Cmax", "setting": "Study A; smokers", "result": 64.4, "unit": "ng/mL"}, {"measurement": "Vd/F", "setting": "Study A; nonsmokers", "result": 65.8, "unit": "L"}, {"measurement": "Vd/F", "setting": "Study A; smokers", "result": 59.7, "unit": "L"}, {"measurement": "half-life", "setting": "Study A; t1/2, nonsmokers", "result": 7.8, "unit": "h"}, {"measurement": "half-life", "setting": "Study A; t1/2, smokers", "result": 4.8, "unit": "h"}, {"measurement": "Tmax", "setting": "Study A; nonsmokers", "result": 3, "unit": "h"}, {"measurement": "Tmax", "setting": "Study A; smokers", "result": 1.8, "unit": "h"}, {"measurement": "CL/F", "setting": "Study A; nonsmokers", "result": 5.8, "unit": "L/h"}, {"measurement": "CL/F", "setting": "Study A; nonsmokers, listed as Pomalidomide", "result": "5.8 (19.6) L/h"}, {"measurement": "Decrease of AUC0-inf (lower in smokers)", "setting": "Study A; [7]", "result": 32.3, "unit": "%"}, {"measurement": "Increase of Cmax (higher in smokers)", "setting": "Study A; [7]", "result": 14.4, "unit": "%"}, {"measurement": "Ratio (%) of geometric means, AUC0-inf", "setting": "Study A; smokers/nonsmokers", "result": 67.7, "unit": "%"}, {"measurement": "Ratio (%) of geometric means, Cmax", "setting": "Study A; smokers/nonsmokers", "result": 114.4, "unit": "%"}, {"measurement": "CL/F", "setting": "Study A; smokers", "result": 8.6, "unit": "L/h"}, {"measurement": "CL/F", "setting": "Study A; smokers, listed as Pomalidomide", "result": "8.6 (32.5) L/h"}, {"measurement": "Difference in incidence of TEAEs between smokers and nonsmokers", "setting": "[2]; only TEAEs that occurred after pomalidomide dosing", "result": "no difference"}, {"measurement": "Safety and tolerability", "setting": "[2]; single oral dose of 4 mg in healthy male smokers and nonsmokers ≥ 40 to ≤ 80 years old", "result": "safe and well tolerated"}, {"measurement": "Deaths", "setting": "[2]; study A", "result": "no deaths"}, {"measurement": "Number of TEAEs suspected of being related to the study drug", "setting": "[2]; study A", "result": 22}, {"measurement": "SAEs or severe TEAEs", "setting": "[2]; study A", "result": "No subject experienced an SAE or severe TEAE"}, {"measurement": "Number of TEAEs reported", "setting": "[2]; study A overall", "result": 37}, {"measurement": "Subjects reporting TEAEs suspected of being related to the study drug", "setting": "[2]; study A, 12 subjects", "result": 21.8, "unit": "%"}, {"measurement": "Number of TEAEs of moderate severity", "setting": "[2]; study A, all presyncope, not considered related to the study drug", "result": 3}, {"measurement": "Safety and tolerability", "setting": "[3]; single oral 4 mg pomalidomide coadministered with multiple oral 50-mg doses of fluvoxamine, healthy male subjects", "result": "safe and well tolerated"}, {"measurement": "Deaths, SAEs, or TEAEs leading to discontinuation", "setting": "[3]; study B", "result": "No deaths, SAEs, or TEAEs leading to discontinuation were reported"}, {"measurement": "TEAEs related to the study drug", "setting": "[3]; study B", "result": "No subject reported at least 1 TEAE related to the study drug"}, {"measurement": "Subjects reporting TEAEs", "setting": "[3]; study B overall, 1 of 15 subjects", "result": 6.7, "unit": "%"}, {"measurement": "Metabolism by CYP enzyme", "setting": "CYP2C19", "result": "to a minor extent"}, {"measurement": "AUC(0-inf)", "setting": "Study B; oral", "result": 1190, "unit": "ng·h/mL"}, {"measurement": "AUC(0-inf)", "setting": "Study B; oral, 4 mg", "result": 526, "unit": "ng·h/mL"}, {"measurement": "Cmax", "setting": "Study B; [8]", "result": 49.2, "unit": "ng/mL"}, {"measurement": "Cmax", "setting": "Study B; [9]", "result": 59.5, "unit": "ng/mL"}, {"measurement": "Vd/F", "setting": "Study B; [8]", "result": 65.4, "unit": "L"}, {"measurement": "Vd/F", "setting": "Study B; [9]", "result": 64, "unit": "L"}, {"measurement": "half-life", "setting": "Study B; oral, 4 mg, t1/2, pomalidomide 4 mg administered alone", "result": 6, "unit": "h"}, {"measurement": "half-life", "setting": "Study B; oral, 4 mg, t1/2, pomalidomide 4 mg administered with fluvoxamine", "result": 13.1, "unit": "h"}, {"measurement": "Tmax", "setting": "Study B; [8]", "result": 3, "unit": "h"}, {"measurement": "Tmax", "setting": "Study B; [9]", "result": 4.5, "unit": "h"}, {"measurement": "AUC(0-inf)", "setting": "Study B; po, 4 mg", "result": 526, "unit": "ng·h/mL"}, {"measurement": "CL/F", "setting": "Study B; pomalidomide 4 mg administered alone", "result": 7.6, "unit": "L/h"}, {"measurement": "CL/F", "setting": "Study B; pomalidomide 4 mg administered with fluvoxamine", "result": 3.4, "unit": "L/h"}, {"measurement": "Increase of AUC0-inf", "setting": "Study B; [10]", "result": 125.1, "unit": "%"}, {"measurement": "Increase of Cmax", "setting": "Study B; [10]", "result": 23.7, "unit": "%"}, {"measurement": "Ratio (%) of geometric means, AUC0-inf", "setting": "Study B; with fluvoxamine versus alone", "result": 225.1, "unit": "%"}, {"measurement": "Ratio (%) of geometric means, Cmax", "setting": "Study B; with fluvoxamine versus alone", "result": 123.7, "unit": "%"}, {"measurement": "Metabolism by CYP enzyme", "setting": "CYP1A2", "result": "capable of metabolizing pomalidomide"}, {"measurement": "Metabolism by CYP enzyme", "setting": "CYP3A4", "result": "capable of metabolizing pomalidomide"}, {"measurement": "mean apparent terminal half-life (t1/2)", "setting": "[4]", "result": "approximately 7.5 hours"}, {"measurement": "Accumulation (AUC and Cmax)", "setting": "[4]; [11]", "result": "less than 14.0%"}, {"measurement": "Time to steady state", "setting": "[4]; [11]", "result": "≤ 3", "unit": "days"}, {"measurement": "Dose proportionality of systemic exposure (AUC)", "setting": "[4]; single dose up to 50 mg", "result": "approximately dose‐proportional"}, {"measurement": "Correlation between caffeine clearance and pomalidomide clearance", "setting": "[5]; in vivo, study A", "result": "good correlation"}, {"measurement": "Fraction of the dose excreted in urine as unchanged drug", "setting": "[6]", "result": "< 5.0 % of the administered dose"}, {"measurement": "Renal excretion of pomalidomide-related material", "setting": "[6]", "result": "~73.0 % of the administered dose"}, {"measurement": "Metabolism by CYP enzyme", "setting": "CYP2D6", "result": "to a minor extent"}]}
{"smiles": "Cn1c(=O)c2c(ncn2C)n(C)c1=O", "note": "[caffeine]", "values": [{"measurement": "Caffeine plasma clearance CL/F", "setting": "[5]; nonsmokers (cohort B)", "result": 5.3, "unit": "L/h"}, {"measurement": "Caffeine plasma clearance CL/F", "setting": "[5]; smokers (cohort A)", "result": 9.9, "unit": "L/h"}, {"measurement": "Caffeine clearance, fold higher in smokers than in nonsmokers", "setting": "[5]; smokers versus nonsmokers", "result": "approximately 2 fold"}]}
